These results are taken from ChEMBL document CHEMBL4152271, “Polypharmacological profile of 1,2-dihydro-2-oxo-pyridine-3-carboxamides in the endocannabinoid system” (Eur J Med Chem, 2018).

Experiment [1] has as its target T1, Monoacylglycerol lipase ABHD6 (Homo sapiens, UniProt Q9BV23).
T1 sequence (Q9BV23 whole entry): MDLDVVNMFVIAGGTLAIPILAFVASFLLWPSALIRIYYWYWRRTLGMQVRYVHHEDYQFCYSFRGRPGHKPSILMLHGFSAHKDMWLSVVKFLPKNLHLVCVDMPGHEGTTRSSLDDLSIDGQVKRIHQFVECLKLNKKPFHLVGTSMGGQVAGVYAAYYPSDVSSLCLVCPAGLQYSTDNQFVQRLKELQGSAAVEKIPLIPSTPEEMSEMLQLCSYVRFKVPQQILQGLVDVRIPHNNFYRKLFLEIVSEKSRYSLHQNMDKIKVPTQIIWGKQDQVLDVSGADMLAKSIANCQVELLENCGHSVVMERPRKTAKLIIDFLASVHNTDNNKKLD
Nature of the experiment: Inhibition of human ABHD6 expressed in HEK293 cells using 2-OG as substrate preincubated for 30 mins followed by substrate addition and measured after 5 mins by liquid scintillation spectroscopic method. It is filed as cell-based. An outline of the steps: (§1)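 Homogenate (40 µg) of HEK293 cells stably transfected with hABHD6 or hABHD12, compound preincubated 30 min at 37 °C in […], 0.1% BSA, pH 7.6. DMSO vehicle; WWL70 10 µM or THL 20 µM as positive controls. 10 µM 2-OG added for 5 min at 37 °C, stopped with CHCl₃:MeOH. Aqueous phase counted; no-enzyme blanks and non-transfected HEK293 hydrolysis subtracted.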

Experiment [2] addresses T2, Fatty-acid amide hydrolase 1 (Homo sapiens, UniProt O00519).
T2 sequence (O00519 whole entry): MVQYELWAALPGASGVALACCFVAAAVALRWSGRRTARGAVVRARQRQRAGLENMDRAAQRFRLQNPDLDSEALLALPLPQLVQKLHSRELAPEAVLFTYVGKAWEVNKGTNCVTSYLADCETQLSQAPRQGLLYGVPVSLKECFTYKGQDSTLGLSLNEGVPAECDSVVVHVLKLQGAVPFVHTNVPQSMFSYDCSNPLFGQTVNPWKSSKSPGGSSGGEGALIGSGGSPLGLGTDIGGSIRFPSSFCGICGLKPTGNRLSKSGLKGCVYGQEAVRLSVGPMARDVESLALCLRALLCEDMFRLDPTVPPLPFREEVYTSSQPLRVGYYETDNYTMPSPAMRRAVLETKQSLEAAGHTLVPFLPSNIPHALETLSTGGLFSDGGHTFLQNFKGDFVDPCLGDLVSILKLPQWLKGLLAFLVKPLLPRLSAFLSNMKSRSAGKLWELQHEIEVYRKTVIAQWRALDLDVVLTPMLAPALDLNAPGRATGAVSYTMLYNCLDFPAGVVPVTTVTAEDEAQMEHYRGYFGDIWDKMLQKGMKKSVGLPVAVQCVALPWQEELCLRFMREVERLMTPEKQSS
As to the kind of experiment: Inhibition of FAAH in human U937 cells using AEA containing [ethanolamine-1-3H]AEA as substrate preincubated for 30 mins followed by substrate addition and measured after 15 mins by liquid scintillation spectroscopic method. It is filed as cell-based. An outline of the steps:
(§2)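 U937 cell homogenate (100 µg) in 10 mM Tris-HCl, 1 mM EDTA, pH 8, 0.1% fatty acid-free BSA. Compound at 10 µM screening concentration, 30 min at 37 °C. FAAH: 100 nM AEA with 1 nM [³H]AEA tracer. MAGL: 1 µM 2-OG with 1 nM tritiated tracer. Both 15 min at 37 °C, stopped with CHCl₃:MeOH (1:1), aqueous phase counted.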

Experiment [3] has as its target T3, Cannabinoid receptor 1 (Homo sapiens, UniProt P21554). As to the kind of experiment: Agonist activity at human CB1 receptor expressed in CHO cell membranes after 90 mins by [35S]GTPgammaS binding assay. It is filed as functional, cell-based. On the technique in general: Binding of GTPγS marks nucleotide exchange on a G protein.
The test system of a further experiment is U-251. As to the kind of experiment: Cytotoxicity against human U251MG cells assessed as decrease in cell viability at 0.6 to 40 uM after 48 hrs by MTT assay. It is filed as functional, cell-based. An outline of the steps: (§3)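 U251MG (EMEM, 10% FBS) or U937 (RPMI 1640, 10% FBS) cells plated at 4x10³/well for 24h, then exposed to compounds (0–40 µM) for 48 h at 37°C. MTT reduction, formazan read at 595 nm. Viability as % of untreated control. Five independent experiments in triplicate, mean ± SD, ANOVA with Bonferroni.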
Background: Formazan colour is commonly taken as a measure of viable cells.

Experiment [4] has as its target T4, Lysophosphatidylserine lipase ABHD12 (Homo sapiens, UniProt Q8N2K0).
T4 sequence (Q8N2K0 whole entry): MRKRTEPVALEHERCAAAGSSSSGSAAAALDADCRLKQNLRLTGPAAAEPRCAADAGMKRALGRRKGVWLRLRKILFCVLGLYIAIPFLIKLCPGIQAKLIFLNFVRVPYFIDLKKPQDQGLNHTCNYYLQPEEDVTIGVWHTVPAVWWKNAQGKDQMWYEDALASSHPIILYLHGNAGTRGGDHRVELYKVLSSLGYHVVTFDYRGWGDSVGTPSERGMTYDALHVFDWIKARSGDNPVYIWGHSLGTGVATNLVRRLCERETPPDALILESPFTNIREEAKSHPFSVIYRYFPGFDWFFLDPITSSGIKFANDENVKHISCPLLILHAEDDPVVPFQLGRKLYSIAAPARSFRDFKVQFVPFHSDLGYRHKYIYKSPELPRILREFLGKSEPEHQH
Nature of the experiment: Inhibition of human ABHD12 expressed in HEK293 cells using 2-OG as substrate preincubated for 30 mins followed by substrate addition and measured after 5 mins by liquid scintillation spectroscopic method. It is filed as cell-based. The method in brief: as §1

The subject of experiment [5] is U-937. As to the kind of experiment: Cytotoxicity against human U937 cells assessed as decrease in cell viability at 0.6 to 40 uM after 48 hrs by MTT assay. The experiment is classed as functional, cell-based. An outline of the steps:
as §3

Another experiment concerns the target T5, Monoglyceride lipase (Homo sapiens, UniProt Q99685).
T5 sequence (Q99685 whole entry): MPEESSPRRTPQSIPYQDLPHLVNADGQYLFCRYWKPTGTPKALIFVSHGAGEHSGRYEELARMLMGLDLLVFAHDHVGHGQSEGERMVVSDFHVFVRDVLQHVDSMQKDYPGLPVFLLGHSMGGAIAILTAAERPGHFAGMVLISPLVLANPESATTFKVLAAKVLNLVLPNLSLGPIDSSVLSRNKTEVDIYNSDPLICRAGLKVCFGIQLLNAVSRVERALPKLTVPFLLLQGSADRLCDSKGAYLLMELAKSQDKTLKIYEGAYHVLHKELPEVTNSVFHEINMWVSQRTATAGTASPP
Nature of the experiment: Inhibition of MAGL in human U937 cells using 2-OG containing […] as substrate preincubated for 30 mins followed by substrate addition and measured after 15 mins by liquid scintillation spectroscopic method. It is filed as cell-based. The method in brief: as §2

Experiment [6] has as its target T6, Cannabinoid receptor 2 (Homo sapiens, UniProt P34972). As to the kind of experiment: Agonist activity at human CB2 receptor expressed in CHO cell membranes after 90 mins by [35S]GTPgammaS binding assay. It is filed as functional. The method in brief: (§4)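 Membranes (5 µg) of hCB2-expressing cells in 50 mM Tris-HCl, 3 mM MgCl₂, 0.2 mM EDTA, 100 mM NaCl, 0.5% fatty acid-free BSA, pH 7.4, with 10 µM GDP and 0.1 nM [³⁵S]GTPγS. Kept on ice, started by vehicle or compound, 90 min at 30 °C. Nonspecific binding with 10 µM GTPγS. Filtered on GF/B, radioactivity counted. At least three experiments in triplicate, mean ± SD.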

Experiment [7] concerns the target T3, Cannabinoid receptor 1. As to the kind of experiment: Displacement of [3H]-CP55940 from human CB1 receptor expressed in CHO cell membranes after 90 mins. In general terms: Displacement assays read how much labelled ligand stays bound in the presence of the test substance.
Experiment [8] deals with U-937. As to the kind of experiment: Inhibition of [ethanolamine-1-3H]AEA/unlabeled AEA uptake in human U937 cells preincubated for 15 mins followed by [ethanolamine-1-3H]AEA/unlabeled AEA addition and measured after 15 mins by scintillation counting method. It is filed as functional, cell-based. The method in brief:
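Intact U937 cells (0.5x10⁶ per sample) in RPMI, preincubated with compound for 15 min at 37 °C. Then 1 nM [ethanolamine-1-³H]AEA plus unlabeled AEA (final 100 nM) added for 15 min. Stopped by rapid filtration and ice-cold PBS/1% BSA washes, radioactivity counted. At least three experiments in triplicate, mean ± SD.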

The target of experiment [9] is T6, Cannabinoid receptor 2. Nature of the experiment: Displacement of [3H]-CP55940 from human CB2 receptor expressed in CHO cell membranes after 90 mins. An outline of the steps: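 Membranes expressing hCB1 or hCB2 (stably transfected CHO) in 50 mM Tris-HCl, 2.5 mM EDTA, 5 mM MgCl₂, 0.5% fatty acid-free BSA, pH 7.4. Nonspecific binding with 10 µM […]. GF/B filtration, radioactivity counted, Ki derived. Mean ± SD, at least 3 experiments in triplicate.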

The species named for another experiment is Homo sapiens. As to the kind of experiment: Selectivity ratio of Ki for human CB1 receptor to Ki for human CB2 receptor. The method in brief: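 Membranes expressing hCB1 or hCB2 (stably transfected CHO) in 50 mM Tris-HCl, 2.5 mM EDTA, 5 mM MgCl₂, 0.5% fatty acid-free BSA, pH 7.4. Incubated with compound and 0.5 nM [³H]CP55,940 for 90 min at 30 °C. Nonspecific binding with 10 µM […]. GF/B filtration, radioactivity counted, Ki derived. Mean ± SD, at least 3 experiments in triplicate.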

Experiment [10] addresses T6, Cannabinoid receptor 2. Nature of the experiment: Agonist activity at human CB2 receptor expressed in CHO cell membranes after 90 mins by [35S]GTPgammaS binding assay relative to control. It is filed as functional. An outline of the steps:
as §4

Each structure is given as a SMILES string. Active and inactive are the calls of the source. No cut-off for these calls is given here.

T6 sequence (P34972 whole entry): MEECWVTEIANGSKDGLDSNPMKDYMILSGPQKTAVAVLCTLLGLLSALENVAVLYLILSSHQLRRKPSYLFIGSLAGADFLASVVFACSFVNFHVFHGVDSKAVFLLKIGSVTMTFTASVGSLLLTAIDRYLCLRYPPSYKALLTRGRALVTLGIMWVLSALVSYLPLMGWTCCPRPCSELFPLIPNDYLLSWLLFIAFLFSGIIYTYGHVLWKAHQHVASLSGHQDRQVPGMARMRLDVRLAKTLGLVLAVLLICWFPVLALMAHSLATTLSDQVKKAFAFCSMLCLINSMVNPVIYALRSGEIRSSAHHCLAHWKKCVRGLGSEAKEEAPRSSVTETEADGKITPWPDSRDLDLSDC
T3 sequence (P21554 whole entry): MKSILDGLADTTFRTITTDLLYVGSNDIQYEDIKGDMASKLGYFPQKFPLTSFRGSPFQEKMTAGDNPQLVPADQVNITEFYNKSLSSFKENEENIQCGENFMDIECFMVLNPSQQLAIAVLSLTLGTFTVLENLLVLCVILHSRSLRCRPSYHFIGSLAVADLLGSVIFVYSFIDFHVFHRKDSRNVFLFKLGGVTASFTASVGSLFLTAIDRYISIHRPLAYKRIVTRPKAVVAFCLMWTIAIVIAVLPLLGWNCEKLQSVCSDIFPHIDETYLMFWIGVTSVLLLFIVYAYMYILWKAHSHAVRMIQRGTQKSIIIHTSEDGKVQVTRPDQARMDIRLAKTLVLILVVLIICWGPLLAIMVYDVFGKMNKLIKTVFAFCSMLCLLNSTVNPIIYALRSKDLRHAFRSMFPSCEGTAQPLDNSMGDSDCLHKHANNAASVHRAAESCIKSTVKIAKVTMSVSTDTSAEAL

Broadly, the IC50 is the concentration that gives 50% inhibition. Read a high IC50 as lower potency. Usually EC50 stands for the midpoint of the concentration-response curve. By Ki is commonly meant a dissociation constant, usually derived from enzyme kinetics or from competition with a known ligand. One may read the Emax as the greatest response seen or fitted, relative to the assay's reference. In the case of `Cc1ccnc(OCc2ccc(F)cc2)c1C(=O)NC1CCCCCC1`, the IC50 in [1] was more than 10000 nM; in experiment [2], more than 10000 nM; in experiment [4], more than 10000 nM; at Monoglyceride lipase, more than 10000 nM; in the experiment with U-937 [8], 580 nM. Further, the EC50 on Cannabinoid receptor 1 [3] was 229 nM; on Cannabinoid receptor 2 [6] it was 31 nM. Besides, the result in the experiment on U-251 was inactive. Also, the result in the experiment with U-937 [5] was Active. The Ki at Cannabinoid receptor 1 [7] was 131 nM; at Cannabinoid receptor 2 [9], 46.3 nM. Further, in the experiment filed under Homo sapiens, the Ratio Ki is 2 to 54. The Emax at Cannabinoid receptor 2 [10] was 127%.
